≈ marks a conversion by molar mass, not a printed value.
Tests used:
[1] = system: Wolbachia pipientis (wAlbB) in C6/36 cells; experiment: Anti-Wolbachia cell-based assay; conditions: C6/36, read-out: EC50 anti-Wolbachia, cell assay
[2] = system: Wolbachia within B. malayi mf; experiment: B. malayi microfilaria time-kill assay; assay type: cell-based, Brugia malayi; conditions: drug concentration 10 times EC50; exposures 1, 2, 6 d
Summary of the method: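 This is a time-kill variant of the 6-d B. malayi mf assay: 8,000 mf per well in supplemented RPMI at 37 °C, 5% CO2. Drug was removed by a wash step on the indicated exposure day. Wolbachia was then quantified by wsp/gst qPCR, with five replicates per time point per treatment. Results come from one experiment.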

[3] = Solubility in fasted state-simulated intestinal fluid; assay type: physicochemical
[4] = system: CYP1A, CYP2C9, CYP2C19, CYP2D6, CYP3A; experiment: Time-dependent inhibition of five major human CYP450 isoforms; assay type: in vitro ADME
[5] = target: P-gp (Homo sapiens, UniProt P08183); experiment: P-gp-mediated efflux; assay type: in vitro ADME; conditions: not told
[6] = pKa; assay type: physicochemical
[7] = Aqueous solubility in pH 7.4 PBS buffer; assay type: physicochemical
[8] = Permeability in LLC-PK1 cell assay; assay type: in vitro ADME; conditions: pig
[9] = target: CYP2C9 (Homo sapiens, UniProt P11712); experiment: CYP2C9 inhibition; assay type: in vitro ADME
[10] = system: Wolbachia in female adult L. sigmodontis; experiment: L. sigmodontis gerbil model: Wolbachia load; assay type: in vivo, Litomosoides sigmodontis; conditions: 18 wk post treatment
Summary of the method: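 Female gerbils aged 6–8 wk were infected by exposure to Ornithonyssus bacoti mites carrying L. sigmodontis L3. Treatment started 13 wk after infection, with animals randomised into groups of n = 5–9. Test compound in PEG300/propylene glycol/water (55/25/20) was given by oral gavage at 2.5 mL/kg. At necropsy 18 wk after treatment start, worms were recovered from the serous cavities. Wolbachia was measured by ftsZ qPCR in 5–20 individual female worms. Groups were compared with untreated controls by Kruskal–Wallis with Dunn's test.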

[11] = system: Wolbachia within female B. malayi adult parasites; experiment: Adult B. malayi SCID mouse model: Wolbachia load; assay type: in vivo, Brugia malayi; conditions: 100 mg/kg, 7 d orally
[12] = Mouse PK in BALB/c mice; conditions: in vivo
[13] = system: B. malayi; experiment: Adult B. malayi SCID mouse model: parasitology readout; assay type: in vivo, Brugia malayi; conditions: over the 6 wk of observation post treatment
[14] = Ames test
[15] = system: CYP3A4; experiment: CYP3A4 induction; assay type: in vitro ADME; conditions: human
[16] = system: L. sigmodontis; experiment: L. sigmodontis gerbil model: parasitology readout; assay type: in vivo, Litomosoides sigmodontis
Summary of the method: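 Gerbils were infected with L. sigmodontis via mites and given oral treatment from 13 wk post infection. Starting at 12 wk post infection, 10 µL of saphenous-vein blood was taken every two weeks and diluted in 300 µL Hinkelmann solution. Samples were centrifuged at 400 × g for 5 min, and the pellet was resuspended in 1 mL. Total mf were counted microscopically in a Sedgewick Rafter chamber, with follow-up to 18 wk after treatment start.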

Chain of P-gp (P08183 whole entry): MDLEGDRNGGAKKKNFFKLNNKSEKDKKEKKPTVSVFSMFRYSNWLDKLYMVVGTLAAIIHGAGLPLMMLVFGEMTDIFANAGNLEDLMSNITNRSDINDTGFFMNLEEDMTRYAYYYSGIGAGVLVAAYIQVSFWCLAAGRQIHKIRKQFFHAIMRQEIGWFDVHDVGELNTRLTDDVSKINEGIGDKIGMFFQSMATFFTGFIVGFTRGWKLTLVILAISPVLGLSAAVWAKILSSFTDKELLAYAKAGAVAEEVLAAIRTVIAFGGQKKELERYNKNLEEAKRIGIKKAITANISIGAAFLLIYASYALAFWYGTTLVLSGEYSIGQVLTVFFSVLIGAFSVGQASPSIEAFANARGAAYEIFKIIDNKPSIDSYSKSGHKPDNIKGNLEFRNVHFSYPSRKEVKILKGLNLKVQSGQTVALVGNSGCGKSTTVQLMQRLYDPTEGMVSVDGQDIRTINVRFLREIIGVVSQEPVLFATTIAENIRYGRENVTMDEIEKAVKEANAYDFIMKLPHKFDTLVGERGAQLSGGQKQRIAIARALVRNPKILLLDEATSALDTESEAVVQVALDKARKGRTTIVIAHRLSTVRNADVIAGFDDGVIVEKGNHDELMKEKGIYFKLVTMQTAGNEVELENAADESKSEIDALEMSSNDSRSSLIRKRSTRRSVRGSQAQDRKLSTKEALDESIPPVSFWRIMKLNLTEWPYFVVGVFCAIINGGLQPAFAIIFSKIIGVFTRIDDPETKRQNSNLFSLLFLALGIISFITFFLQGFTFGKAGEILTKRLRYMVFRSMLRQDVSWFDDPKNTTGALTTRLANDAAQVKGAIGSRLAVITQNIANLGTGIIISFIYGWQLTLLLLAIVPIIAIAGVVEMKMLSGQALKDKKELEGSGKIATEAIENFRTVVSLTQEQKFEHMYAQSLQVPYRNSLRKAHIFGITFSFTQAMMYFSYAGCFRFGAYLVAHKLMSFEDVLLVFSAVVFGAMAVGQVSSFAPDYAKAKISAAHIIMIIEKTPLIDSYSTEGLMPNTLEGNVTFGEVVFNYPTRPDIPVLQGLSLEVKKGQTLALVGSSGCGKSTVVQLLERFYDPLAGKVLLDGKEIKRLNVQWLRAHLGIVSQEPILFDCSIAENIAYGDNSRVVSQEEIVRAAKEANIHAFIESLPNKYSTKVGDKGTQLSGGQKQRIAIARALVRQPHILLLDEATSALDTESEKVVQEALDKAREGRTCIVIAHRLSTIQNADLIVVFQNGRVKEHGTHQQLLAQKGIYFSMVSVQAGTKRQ
Chain of CYP2C9 (P11712 whole entry): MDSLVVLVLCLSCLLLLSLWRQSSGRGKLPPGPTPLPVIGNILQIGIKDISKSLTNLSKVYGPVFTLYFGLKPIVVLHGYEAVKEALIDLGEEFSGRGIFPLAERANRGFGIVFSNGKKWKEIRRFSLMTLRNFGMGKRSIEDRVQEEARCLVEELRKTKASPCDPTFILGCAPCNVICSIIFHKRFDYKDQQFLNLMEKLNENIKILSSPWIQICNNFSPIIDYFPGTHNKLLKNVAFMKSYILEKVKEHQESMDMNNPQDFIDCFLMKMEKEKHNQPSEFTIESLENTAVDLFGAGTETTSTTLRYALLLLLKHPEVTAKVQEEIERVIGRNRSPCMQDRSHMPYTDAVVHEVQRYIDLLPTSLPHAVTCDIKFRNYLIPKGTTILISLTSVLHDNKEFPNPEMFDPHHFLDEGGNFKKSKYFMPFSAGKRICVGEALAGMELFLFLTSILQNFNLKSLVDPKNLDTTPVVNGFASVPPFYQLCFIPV

C[C@H]1COCCN1c1nc(NCc2cccnc2C(F)(F)F)c2cccnc2n1 [AWZ1066S, (S)-2-(3-methylmorpholino)-N-((2-(trifluoromethyl)pyridin-3-yl)methyl)pyrido[2,3-d]pyrimidin-4-amine]
EC50 [1]: 0.0025 ± 0.0004 µM
drug exposure needed for maximum reduction of Wolbachia [2]: 1 days
solubility [3]: 560 µg/mL (≈ 1380 µM)
time-dependent inhibition [4]: does not show any time-dependent inhibition
efflux ratio [5]: 7.8
pKa [6]: 5.6
solubility [7]: 238 µM (≈ 96.2 µg/mL)
Papp [8]: 7.4 ×10⁻⁶ cm/s
IC50 [9]: 9.7 µM
Wolbachia load reduction compared with control untreated animals ([10]; 50 mg/kg orally twice daily 7 d): > 99%
Wolbachia load reduction compared with control untreated animals ([10]; 100 mg/kg orally twice daily 7 d): > 99%
Wolbachia reduction compared with the vehicle group [11]: 98%
bioavailability ([12]; BALB/c SCID, po): 54 to 91%
clearance ([12]; iv, 5 mg/kg, total clearance, dosed intravenously): 7.83 mL/min/kg
mice in which release of mf was completely prevented [13]: 9/10
Ames test result [14]: negative
IC50 [15]: 37 µM
time from which peripheral blood microfilaremia began to decline ([16]; 7-d treatment): 6 wk post treatment
time from which amicrofilaremia was evident ([16]; 7-d treatment groups, sustained until 18 wk): 14 wk post treatment
